# Like-named read-outs stand apart in the source and are kept apart here.
# What was measured:
# CYP3A4 [1] = system: CYP3A4
# clinical [2] = settings: human, in vivo, po
# clinical [3] = settings: human, in vivo, 600 mg, fasted period, n = 8, mean
# [4] = cited from earlier work
# [5] = Safety: adverse events and laboratory findings in healthy volunteers; type: in vivo, human
# How it was run: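 Healthy volunteers receiving at least one dose of study drug formed the safety population. End points were incidence and severity of AEs, and baseline changes in vital signs, clinical laboratory tests and 12-lead ECG. DDI stage: one cohort of nine, test compound given fasted with co-administered midazolam. Other stages: single oral 150–1800 mg; 300 or 900 mg b.i.d.; 600 mg fasted then after high-fat meal.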
# human whole blood = settings: cited from earlier work
# Urinary PK = type: in vivo, human; settings: multiple b.i.d. dosing (MAD)
# clinical [6] = settings: human, in vivo, n = 6, mean; for AUC: AUC0–tau; for Cmax: C max
# IL‐1β [7] = assay: Ex vivo LPS/ATP stimulation of whole blood from participants: IL‐1β production; type: cell-based, human; settings: for maximum mean inhibition of IL‐1β production: relative to baseline
# How it was run: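 Whole blood from participants was drawn predose and at postdose timepoints. MAD dosing was oral 300 or 900 mg b.i.d. on days 1–6 plus one morning dose on day 7, fasted. Blood was stimulated ex vivo with an LPS plus ATP cocktail. Secreted IL-1β was the mean of two technical replicates. Inhibition = [1−(postdose/predose stimulated level)]×100%. IC90 came from a sigmoid Emax fit against time-matched plasma drug levels (HPLC-MS/MS).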
# [8] = for DN AUC0–last / CL/F: SAD, fasted, n = 6, mean
# [9] = for C min: steady‐state (day 7), n = 6, mean
# [10] = 600 mg, high‐fat vs fasted
# [11] = cynomolgus monkey, 4‐week study; cited from earlier work
# CYP3A4 [12] = assay: In vitro CYP3A4 induction assays and preliminary PBPK modeling; type: in vitro ADME; settings: unpublished data
# IL‐18 = assay: Ex vivo LPS/ATP stimulation of whole blood from participants: IL‐18 production; type: cell-based, human
# CYP3A4 [13] = assay: clinical; settings: human, in vivo
# [14] = Plasma PK of metabolite indacenyl amine after GDC‐2394; type: in vivo, human
# IL‐1β [15] = settings: patients with atherosclerosis and residual inflammation ref 8; cited from earlier work
# [16] = 1‐hydroxymidazolam, day 10 vs day 1
# [17] = midazolam 5 mg alone (reference, day 1), analyte 1‐hydroxymidazolam, n 9
# [18] = 300 mg, MAD 300 mg b.i.d., first dose (day 1)
# [19] = 300 mg, MAD 300 mg b.i.d., steady‐state (day 7)
# [20] = 900 mg, MAD 900 mg b.i.d., first dose (day 1)
# [21] = 900 mg, MAD 900 mg b.i.d., steady‐state (day 7)
# [22] = single 150‐mg, 450‐mg and 900‐mg doses
# [23] = single doses of 600 mg, both fasted and high‐fat periods
molecule,measurement,setting,value
OCc1ncc2n1-c1ccc(Cl)cc1C(c1ccccc1F)=NC2 [1‐hydroxymidazolam],AUC0–inf GMR,CYP3A4 [1]; [16],90%
same,AUC0–last GMR,CYP3A4 [1]; [16],88%
same,Cmax GMR,CYP3A4 [1]; [16],92%
same,"AUC0–inf, geometric LS mean",CYP3A4 [1]; [17],20.3 ng·h/mL
same,"AUC0–last, geometric LS mean",CYP3A4 [1]; [17],18.8 ng·h/mL
same,"C max, geometric LS mean",CYP3A4 [1]; [17],9.25 ng/mL
"CN[C@@H]1COc2c(S(=O)(=O)NC(=O)Nc3c4c(cc5c3CCC5)CCC4)cnn2C1 [GDC‐2394, (S)‐N‐((1,2,3,5,6,7‐hexahydro‐s‐indacen‐4‐yl)carbamoyl)‐6‐(methylamino)‐6,7‐dihydro‐5H‐pyrazolo[5,1‐b][1,3]oxazine‐3‐sulfonamide]",half-life,clinical [2],246 to 516 min
same,AUC(0-t),clinical [2]; 150 mg,53.5 µg·h/mL
same,Cmax,clinical [2]; 150 mg,8110 ng/mL
same,Tmax,clinical [2]; 150 mg,2.1 h
same,Vd/F,clinical [2]; 150 mg,16.7 L
same,half-life,clinical [2]; 150 mg,246 min
same,AUC(0-inf),clinical [2]; 450 mg,138 µg·h/mL
same,AUC(0-t),clinical [2]; 450 mg,138 µg·h/mL
same,Cmax,clinical [2]; 450 mg,22900 ng/mL
same,Tmax,clinical [2]; 450 mg,2 h
same,Vd/F,clinical [2]; 450 mg,30.2 L
same,half-life,clinical [2]; 450 mg,348 min
same,AUC(0-inf),clinical [2]; 900 mg,317 µg·h/mL
same,AUC(0-t),clinical [2]; 900 mg,317 µg·h/mL
same,Cmax,clinical [2]; 900 mg,50400 ng/mL
same,Tmax,clinical [2]; 900 mg,2 h
same,Vd/F,clinical [2]; 900 mg,34.9 L
same,half-life,clinical [2]; 900 mg,408 min
same,AUC(0-inf),clinical [2]; 1800 mg,739 µg·h/mL
same,AUC(0-t),clinical [2]; 1800 mg,738 µg·h/mL
same,Cmax,clinical [2]; 1800 mg,101000 ng/mL
same,Tmax,clinical [2]; 1800 mg,4 h
same,Vd/F,clinical [2]; 1800 mg,32.1 L
same,half-life,clinical [2]; 1800 mg,516 min
same,Cmax,"clinical [3]; C max, FE 600 mg single dose",28000 ng/mL
same,half-life,"clinical [3]; T 1/2, FE 600 mg single dose",318 min
same,blood:plasma ratio,[4],0.6
same,participants with events consistent with hepatic injury,"[5]; DDI stage, after completion of GDC‐2394 dosing",Three
same,time to recovery from severe DILI,"[5]; DDI stage, both participants",≤ 3 months
same,total number of events considered related to study treatment,"[5]; DDI stage, n = 9",14
same,peak elevation of ALT,"[5]; MAD 900 mg b.i.d., one subject, day 14",1.67 × the upper limit of normal [ULN]
same,Subjects with at least one AE leading to dose modification/interruption,"[5]; MAD, all GDC‐2394 (n = 12)",0
same,Subjects with at least one AE leading to withdrawal from treatment,"[5]; MAD, all GDC‐2394 (n = 12)",0
same,Subjects with at least one AE with fatal outcome,"[5]; MAD, all GDC‐2394 (n = 12)",0
same,Subjects with at least one grade 3–5 AE (at greatest intensity),"[5]; MAD, all GDC‐2394 (n = 12)",0
same,Subjects with at least one related AE,"[5]; MAD, all GDC‐2394 (n = 12)",4 (33.3%)
same,Subjects with at least one related serious AE,"[5]; MAD, all GDC‐2394 (n = 12)",0
same,Subjects with at least one serious AE,"[5]; MAD, all GDC‐2394 (n = 12)",0
same,Total number of AEs,"[5]; MAD, all GDC‐2394 (n = 12)",18
same,Total number of deaths,"[5]; MAD, all GDC‐2394 (n = 12)",0
same,Total number of subjects with at least one AE,"[5]; MAD, all GDC‐2394 (n = 12)",8 (66.7%)
same,Total number of subjects withdrawn from study due to an AE,"[5]; MAD, all GDC‐2394 (n = 12)",0
same,Subjects with at least one AE leading to dose modification/interruption,"[5]; SAD, all GDC‐2394 (n = 24)",0
same,Subjects with at least one AE leading to withdrawal from treatment,"[5]; SAD, all GDC‐2394 (n = 24)",0
same,Subjects with at least one AE with fatal outcome,"[5]; SAD, all GDC‐2394 (n = 24)",0
same,Subjects with at least one grade 3–5 AE (at greatest intensity),"[5]; SAD, all GDC‐2394 (n = 24)",0
same,Subjects with at least one related AE,"[5]; SAD, all GDC‐2394 (n = 24)",6 (25.0%)
same,Subjects with at least one related serious AE,"[5]; SAD, all GDC‐2394 (n = 24)",0
same,Subjects with at least one serious AE,"[5]; SAD, all GDC‐2394 (n = 24)",0
same,Total number of AEs,"[5]; SAD, all GDC‐2394 (n = 24)",22
same,Total number of deaths,"[5]; SAD, all GDC‐2394 (n = 24)",0
same,Total number of subjects with at least one AE,"[5]; SAD, all GDC‐2394 (n = 24)",14 (58.3%)
same,Total number of subjects withdrawn from study due to an AE,"[5]; SAD, all GDC‐2394 (n = 24)",0
same,in vitro human whole blood IC90,human whole blood,639 ng/mL
same,IC90,human whole blood; read-out: in vitro human whole blood IC90,1480 nM
same,CYP3A4 induction potential / impact on systemic exposure of midazolam and 1‐hydroxymidazolam,"CYP3A4 [1]; human, in vivo",minimal CYP3A4 induction potential
same,CYP3A4 induction potential / impact on systemic exposure of midazolam and 1‐hydroxymidazolam,CYP3A4 [1]; in vivo,did not have an apparent impact
same,"mean fraction of drug excreted in urine 0 to 12 h postdose on day 7, range",Urinary PK,12.3% to 14.8
same,AUC,clinical [6]; [18],82 µg·h/mL
same,AUC,clinical [6]; [19],92.2 µg·h/mL
same,Cmax,clinical [6]; [18],15300 ng/mL
same,Cmax,clinical [6]; [19],16400 ng/mL
same,AUC,clinical [6]; [20],301 µg·h/mL
same,AUC,clinical [6]; [21],327 µg·h/mL
same,Cmax,clinical [6]; [20],52700 ng/mL
same,Cmax,clinical [6]; [21],51000 ng/mL
same,mean inhibition of IL‐1β production sustained over the 7‐day dosing period,IL‐1β [7]; 300 mg b.i.d.,greater than 95%
same,mean inhibition of IL‐1β production sustained over the 7‐day dosing period,IL‐1β [7]; 900 mg b.i.d.,greater than 99%
same,IC90,"IL‐1β [7]; Homo sapiens, read-out: estimated plasma IC90 for IL‐1β inhibition",~2500 nM
same,maximum mean inhibition of IL‐1β production,IL‐1β [7]; single 150‐mg dose,greater than 97%
same,time for which maximum mean IL‐1β inhibition was sustained,IL‐1β [7]; [22],~ 8 h
same,maximum mean inhibition of IL‐1β production,IL‐1β [7]; single 450‐mg dose,greater than 97%
same,maximum mean inhibition of IL‐1β production,IL‐1β [7]; single 900‐mg dose,greater than 99%
same,mean inhibition of IL‐1β production,IL‐1β [7]; single dose of 1800 mg,greater than or equal to 99%
same,time for which mean IL‐1β inhibition was sustained,IL‐1β [7]; single dose of 1800 mg,~ 24 h
same,mean inhibition of IL‐1β production,IL‐1β [7]; [23],greater than 99%
same,time for which mean IL‐1β inhibition was sustained,IL‐1β [7]; [23],8 h
same,observed AUC relative to the preclinical prediction,[8]; 150‐mg starting dose,approximately three‐fold
same,DN AUC0–last,[8]; single oral 150 mg,356 ng·h/mL/mg
same,CL/F,[8]; single oral 450 mg,3390 mL/h
same,DN AUC0–last,[8]; single oral 450 mg,307 ng·h/mL/mg
same,CL/F,[8]; single oral 900 mg,3040 mL/h
same,DN AUC0–last,[8]; single oral 900 mg,352 ng·h/mL/mg
same,CL/F,[8]; single oral 1800 mg,2590 mL/h
same,DN AUC0–last,[8]; single oral 1800 mg,410 ng·h/mL/mg
same,increases in systemic exposure with dose (dose‐normalized Cmax and AUC0–last),[8]; single oral doses 150–1800 mg,approximately dose proportional
same,"apparent clearance, range of mean values",[8]; single oral doses across 150–1800 mg,2590 to 3390 mL/h
same,C min,[9]; MAD 300 mg b.i.d.,1820 ng/mL
same,C min,[9]; MAD 900 mg b.i.d.,9080 ng/mL
same,"interindividual variability of PK parameters, %CVs",[9]; MAD stage,less than 50%
same,likely achievement of steady‐state,"[9]; MAD, both cohorts, from trough concentrations",≤ 2 days
same,accumulation ratios for Cmax and AUC0–tau,"[9]; both MAD cohorts (300 and 900 mg b.i.d.), steady‐state vs day 1",~ 1
same,decrease of AUC0–inf with a high‐fat meal,[10],14%
same,decrease of AUC0–last with a high‐fat meal,[10],14%
same,decrease of Cmax with a high‐fat meal,[10],~ 16%
same,no‐observed‐adverse‐effect level (NOAEL),[11],600 mg/kg/day
same,CYP3A4 induction potential,CYP3A4 [12],mild‐to‐moderate
same,mean inhibition of IL‐18 production across most of the 7‐day dosing period,IL‐18; 900‐mg b.i.d.,greater than 99%
same,IC90,"IL‐18; Homo sapiens, read-out: estimated plasma IC90 for IL‐18 inhibition",~2500 nM
same,inhibition of IL‐18 production (in words),IL‐18; all SAD cohorts,Near‐complete or complete inhibition
same,time for which IL‐18 inhibition was sustained,IL‐18; [22],~ 8 h
same,time for which IL‐18 inhibition was sustained,IL‐18; single 1800‐mg dose,~ 24 h
"Cc1ncc2n1-c1ccc(Cl)cc1C(c1ccccc1F)=NC2 [Midazolam, midazolam, reference compound]",AUC0–inf GMR,"CYP3A4 [1]; human, in vivo",97%
same,"AUC0–inf GMR (test/reference), estimate","CYP3A4 [1]; human, in vivo",0.97
same,AUC0–last GMR,"CYP3A4 [1]; human, in vivo",101%
same,"AUC0–last GMR (test/reference), estimate","CYP3A4 [1]; human, in vivo",1.01
same,"C max GMR (test/reference), estimate","CYP3A4 [1]; human, in vivo",1.12
same,Cmax GMR,"CYP3A4 [1]; human, in vivo",112%
same,AUC(0-inf),CYP3A4 [13],56 ng·h/mL
same,AUC(0-t),CYP3A4 [13],53.8 ng·h/mL
same,Cmax,CYP3A4 [13],25.6 ng/mL
same,AUC(0-inf),CYP3A4 [13]; 5 mg,57.8 ng·h/mL
same,AUC(0-t),CYP3A4 [13]; 5 mg,53.4 ng·h/mL
same,Cmax,CYP3A4 [13]; 5 mg,22.9 ng/mL
"Nc1c2c(cc3c1CCC3)CCC2 [indacenyl amine, 1,2,3,5,6,7‐hexahydro‐s‐indacen‐4‐amine]","day 7 predose indacenyl amine concentration, range",[14]; MAD 900‐mg b.i.d. cohort,65.8 to 158 ng/mL
same,half-life,"[14]; human, plasma, oral",2160 to 2940 min
canakinumab: an anti‐IL‐1β antibody,frequency of cardiovascular events,IL‐1β [15],significantly reduced

# From paper PMC10499406 (Clinical and Translational Science, 2023)
